Test results as given in ChEMBL document CHEMBL1671639, “Sitamaquine sensitivity in Leishmania species is not mediated by drug accumulation in acidocalcisomes” (Antimicrob Agents Chemother, 2008).
One block for each compound: values may come before it.

Assays:
[1] = tested on: Leishmania donovani; test: Drug uptake in Leishmania donovani MHOM/ET/67/L82 assessed as reduction in fluorescence of LysoTracker Green by Flow cytometry analysis; type: ADME, organism-based; conditions: in vivo
Procedure, shortened: (§1)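 Promastigotes at 4 × 10^6 cells/ml were loaded with 100 nM LysoTracker Green DND-26 in HBS for 10 min at 28°C. They were then exposed to 1, 10 or 30 μM sitamaquine for 15 min at 28°C, washed and resuspended in PBS. Flow cytometry used 488 nm excitation and 515–545 nm emission after gating out dead cells and debris. Signal expressed as % of untreated.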

[2] = tested on: Leishmania donovani; test: Antiparasitic activity against Leishmania donovani MHOM/ET/67/L82 after 3 days by Alamar blue assay; type: functional, organism-based; conditions: MHOM/ET/67/L82, 72 h
Procedure, shortened: (§2)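 Promastigotes grown at 28°C in RPMI 1640-modified medium with 20% heat-inactivated FBS and harvested after 48 h of growth. Exposed to increasing sitamaquine concentrations for 72 h at 28°C. Growth read by Alamar Blue fluorescence (excitation 530 nm, emission 585 nm). EC50 taken as the concentration giving 50% growth inhibition. Run three times in duplicate.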

[3] = tested on: Leishmania donovani; test: Drug uptake in Leishmania donovani MHOM/IN/80/DD8 assessed as reduction in fluorescence of LysoTracker Green by Flow cytometry analysis; type: ADME, organism-based; conditions: in vivo; procedure, shortened: as §1
[4] = tested on: Leishmania donovani; test: Drug uptake in Leishmania donovani at 10 uM for 10 mins by flow cytometry in presence of 20 mM NH4Cl acidic organelles alkalinization inducer; type: ADME, organism-based; conditions: in vivo
[5] = tested on: Leishmania donovani; test: Drug uptake in Leishmania donovani at 10 uM for 10 mins by flow cytometry in presence of ionophores monensin; type: ADME, organism-based; conditions: in vivo
[6] = tested on: Leishmania tropica; test: Antiparasitic activity against Leishmania tropica MHOM/SU/60/LCR-L39 after 3 days by Alamar blue assay; type: functional, organism-based; conditions: MHOM/SU/60/LCR-L39, 72 h; procedure, shortened: as §2
[7] = tested on: Leishmania infantum; test: Antiparasitic activity against Leishmania infantum MHOM/ES/1993/BCN-99 after 3 days by Alamar blue assay; type: functional, organism-based; conditions: MHOM/ES/1993/BCN-99, 72 h; procedure, shortened: as §2
[8] = tested on: Leishmania braziliensis; test: Antiparasitic activity against Leishmania braziliensis MHOM/PE/03/LH2419 after 3 days by Alamar blue assay; type: functional, organism-based; conditions: MHOM/PE/03/LH2419, 72 h; procedure, shortened: as §2
[9] = tested on: Leishmania donovani; test: Drug uptake in Leishmania donovani at 10 uM for 10 mins by flow cytometry in presence of nigericin; type: ADME, organism-based; conditions: in vivo
[10] = tested on: Leishmania tropica; test: Drug uptake in Leishmania tropica MHOM/SU/60/LCR-L39 assessed as reduction in fluorescence of LysoTracker Green by Flow cytometry analysis; type: ADME, organism-based; conditions: in vivo; procedure, shortened: as §1
[11] = tested on: Leishmania donovani; test: Drug uptake in Leishmania donovani at 5 uM after 15 mins at pH 8 by liquid scintillation counting; type: ADME, organism-based; conditions: in vivo, pH 8, 0.25 h
Procedure, shortened: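 Parasites were incubated at 28°C with [14C]sitamaquine in HBS adjusted to various pHs, up to pH 8. Cells were chilled, then washed 10 min on ice in PBS with 100 μM sitamaquine and twice in PBS. Uptake was quantified by liquid scintillation counting of Triton X-100 lysates, with Bradford protein. Means of three independent experiments.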

[12] = tested on: Leishmania tropica; test: Drug uptake in Leishmania tropica MHOM/SU/74/SAF-K27 assessed as reduction in fluorescence of LysoTracker Green by Flow cytometry analysis; type: ADME, organism-based; conditions: in vivo; procedure, shortened: as §1
[13] = tested on: Leishmania mexicana; test: Antiparasitic activity against Leishmania mexicana M9012 after 3 days by Alamar blue assay; type: functional, organism-based; conditions: M9012, 72 h; procedure, shortened: as §2
[14] = tested on: Leishmania donovani; test: Drug uptake in Leishmania donovani at 5 uM after 15 mins at 4 degC by liquid scintillation counting; type: ADME, organism-based; conditions: in vivo, 0.25 h
Procedure, shortened: (§3)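 PBS-washed parasites at 2 × 10^7/ml in HBS (pH 7) were incubated with 5 μM [14C]sitamaquine for 15 min at 28°C or 4°C. Washing was 10 min on ice in PBS or PBS with 100 μM unlabeled sitamaquine, then twice in PBS. Cell-associated radioactivity in 1% Triton X-100 lysates was counted by liquid scintillation and related to Bradford protein.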

[15] = tested on: Leishmania sp.; test: Antiparasitic activity against promastigotes of Leishmania sp. after 3 days by Alamar blue assay; type: functional, organism-based; conditions: 72 h; procedure, shortened: as §2
[16] = tested on: Leishmania donovani; test: Drug uptake in Leishmania donovani at 5 uM after 15 mins at 28 degC by liquid scintillation counting; type: ADME, organism-based; conditions: in vivo, 0.25 h; procedure, shortened: as §3
[17] = tested on: Leishmania major; test: Antiparasitic activity against amastigotes of delta-null mutant Leishmania major AP3 after 3 days by Alamar blue assay; type: functional, organism-based; conditions: AP3, 72 h
[18] = tested on: Leishmania major; test: Antiparasitic activity against wild type amastigotes of Leishmania major AP3-complemented after 3 days by Alamar blue assay; type: functional, organism-based; conditions: 72 h
[19] = tested on: Leishmania major; test: Drug uptake in Leishmania major MHOM/JL/80/Friedlin AP3delta-null mutant at 5 uM for 15 mins by liquid scintillation counting; type: ADME, organism-based; conditions: in vivo, 0.25 h
Procedure, shortened: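 Promastigotes from 48-h cultures were washed in PBS and resuspended at 2 × 10^7/ml in HEPES-buffered saline, pH 7. They were exposed to 5 μM [14C]sitamaquine for 15 min, chilled on ice, then washed 10 min on ice in PBS with 100 μM unlabelled sitamaquine and twice more in PBS. Pellets were lysed in 1% Triton X-100. Scintillation counts were normalised to Bradford protein.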

[20] = tested on: Leishmania major; test: Drug uptake in AP3-complemented Leishmania major MHOM/JL/80/Friedlin at 5 uM for 15 mins by liquid scintillation counting; type: ADME, organism-based; conditions: in vivo, 0.25 h; procedure, shortened: as §3
[21] = tested on: Leishmania donovani; test: Drug uptake in 1 mM N-ethylmaleimde pretreated Leishmania donovani at 5 uM after 15 mins by liquid scintillation counting; type: ADME, organism-based; conditions: in vivo, 0.25 h
Procedure, shortened: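 Parasites were treated with 1 mM NEM for 15 min on ice, then resuspended in fresh HBS. Cells at 2 × 10^7/ml were given 5 μM [14C]sitamaquine for 15 min at 28°C. Washing was 10 min on ice in PBS with 100 μM sitamaquine, then twice in PBS. Lysates in 1% Triton X-100 were read by scintillation counting, with Bradford protein.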

- Drug uptake [1]: Active
- Drug uptake [3]: Active
- Drug uptake [4]: Not Active
- Drug uptake [5]: Not Active
- Drug uptake [9]: Not Active
- Drug uptake [10]: Active
- Drug uptake [11]: Active
- Drug uptake [12]: Active
- Drug uptake [14]: Active
- Drug uptake [16]: Active
SMILES: CCN(CC)CCCCCCNc1cc(OC)cc2c(C)ccnc12.Cl.Cl
- EC50 [2]: 9.5 µM
- EC50 [6]: 9.5 µM
- EC50 [7]: 9.5 µM
- EC50 [8]: 9.5 µM
- EC50 [13]: 9.5 µM
- EC50 [15]: 5.7 µM

SMILES: CCN(CC)CCCCCCNc1cc(O[14CH3])cc2c(C)ccnc12.Cl.Cl
- EC50 [17]: 3.9 µM
- EC50 [18]: 4.3 µM
- Drug uptake [19]: Not Active
- Drug uptake [20]: Active
- Drug uptake [21]: Active
